Experimental data from different studies.
Protocols differ between the studies behind these lines.
FGFR4: Fibroblast growth factor receptor 4 (FGFR4, Homo sapiens, UniProt P22455)

SMILES | target | read-out | mode | method | tested at | measurement | value
Nc1ncnc2occ(-c3ccc(NC(=O)Nc4cc(C(F)(F)F)ccc4F)cc3)c12 | FGFR4 | cell-free assay |  |  | 20 µM | remaining signal | 0.1%
CCN(CC)c1ccc(C2=NNC(=O)CC2C)cc1[N+](=O)[O-] (centres unmarked) | FGFR4 | enzyme activity | inhibitor |  | 10 µM | remaining activity | 93%
Cc1sc(C(=O)NC2COC2)cc1-n1cc(NC(=O)Nc2c(F)cccc2Cl)cn1 | FGFR4 | enzyme activity | inhibitor |  | 10 µM | remaining activity | 96.8%
CN(C)CC#Cc1ccc(OCCCc2sc(N3CCc4cccc(C(=O)Nc5nc6ccccc6s5)c4C3)nc2C(=O)O)c(F)c1 | FGFR4 | cell-free assay |  | competition with immobilised ligand | 1 µM | remaining binding | 100%
Cc1ccc(C(=O)Nc2ccc(CN3CCN(C)CC3)c(C(F)(F)F)c2)cc1C#Cc1cnc2cccnn12 | FGFR4 | cell-free assay |  |  | 23.5 nM | remaining signal | 49%
Cc1ccc(NC(=O)c2ccc(C)c(C(F)(F)F)c2)cc1C#Cc1nn(C2CCC(O)CC2)c2ncnc(N)c12 (centres unmarked) | FGFR4 | cell-free assay |  |  | 10 µM | remaining signal | 33%
COc1cc2ncnc(Nc3ccc(Oc4ccccc4)c(C)c3C)c2cc1OC | FGFR4 | enzyme activity | inhibitor |  | 1 µM | inhibition | -1%
CNC(=O)c1cc(Oc2ccc(NC(=O)Nc3ccc(Cl)c(C(F)(F)F)c3)cc2)ccn1 | FGFR4 | enzyme activity | inhibitor |  | 10 µM | inhibition | 47%
CC(=O)N1CCC(c2ccc(C(=O)NC3=NCCN3)cc2C(F)(F)F)CC1 | FGFR4 | cell-free assay |  | competition with immobilised ligand | 1 µM | remaining binding | 88%
CC(C)(C)c1nc2c(s1)c1nc(N)ncc1c1ccc(NS(=O)(=O)c3c(F)cccc3F)c(F)c12 | FGFR4 | enzyme activity | inhibitor | radiometric | 1 µM | remaining activity | 104%
Cn1nc(C(=O)NCc2ccc(C(=O)O)cc2)cc1-c1ccc2[nH]ccc2c1 | FGFR4 | cell-free assay |  | competition with immobilised ligand | 0.1 µM | remaining binding | 100%
CNc1cccc2cc(C(=O)Nc3ccc(C(=O)O)cc3)c(=O)[nH]c12 | FGFR4 | enzyme activity | inhibitor |  | 10 µM | inhibition | 2.6%
Cc1cnc(NC2CCOCC2)nc1-n1cnc(C(=O)NC(CN)c2cc(F)cc(Cl)c2)c1 (centres unmarked) | FGFR4 | enzyme activity | inhibitor | radiometric | 1 µM | remaining activity | 105%
COc1ccc(COc2ccc(Cc3cnc(N)nc3N)cc2OC)cc1 | FGFR4 | cell-free assay |  |  | 0.5 µM | remaining signal | 99.7%
O=C(N1CCS(=O)(=O)CC1)N1C[C@H](c2ccc(OC(F)(F)F)cc2)C[C@H](c2nc(C3CC3)no2)C1 | FGFR4 | cell-free assay |  | competition with immobilised ligand | 1 µM | remaining binding | 100%
O=C1Nc2ccc(Cl)cc2C1=Cc1cc(Cl)c(O)c(Cl)c1 | FGFR4 | cell-free assay |  |  | 0.5 µM | remaining signal | 98%
Cn1cc(Cl)c2c(Oc3c(F)cc(Nc4cc(Cl)nc(N)n4)cc3F)ccnc21 | FGFR4 | cell-free assay |  | competition with immobilised ligand | 0.1 µM | remaining binding | 86%
COc1cc2nccc(Oc3ccc(NC(=O)c4c5n(n(-c6ccc(F)cc6)c4=O)CCCC5)cc3)c2cc1OC | FGFR4 | enzyme activity | inhibitor |  | 0.1 µM | inhibition | 5%
CCN(CC)CCNC(=O)c1c(C)[nH]c(/C=C2\C(=O)Nc3ccc(F)cc32)c1C | FGFR4 | enzyme activity | inhibitor |  | 0.3 µM | inhibition | -11%
O=C(Nc1cccnn1)N1CCC(=Cc2cccc(Oc3ccc(C(F)(F)F)cn3)c2)CC1 | FGFR4 | cell-free assay |  | competition with immobilised ligand | 1 µM | remaining binding | 100%
CCCOc1ccc(OC)c(F)c1C(=O)c1ccc(C(=O)N[C@@H]2CNC[C@H]2NC(=O)c2ccc3[nH]ncc3c2)cc1 | FGFR4 | enzyme activity | inhibitor |  | 10 µM | remaining activity | 75%
CCCCN(CCCC)C(=O)CN1C[C@H](c2cc(OC)c3c(c2)OCO3)[C@@H](C(=O)O)[C@@H]1CC(C)(C)CCC | FGFR4 | cell-free assay |  | competition with immobilised ligand | 1 µM | remaining binding | 100%
CC/C(=N\NC(=O)NCc1cccc(O)c1)c1ccc(O)c(C)c1O | Fibroblast growth factor receptor 4 (FGFR4, Homo sapiens, UniProt P22455, V550L) | enzyme activity | inhibitor |  | 0.1 µM | inhibition | 3.5%
